Activity calls are given as the source filed them. The calls are words filed in the database; no cut-off is given here.
What was measured:
[1] = Toxicity in NOD/SCID BALB/c mouse xenografted with human SiHa cells assessed as toxic effects in lungs at 40 mg/kg, po administered for 48 hrs by hematoxylin and eosin staining method; type: organism-based; conditions: in vivo
[2] = target: Transcription initiation factor TFIID subunit 1-like (Homo sapiens) (UniProt Q8IZX4); experiment: Inhibition of recombinant human TAF1L (1428 to end residues) at 1 uM using RRRFRPASPLRGPPK as substrate incubated for 40 mins in presence of [gamma-33P]-ATP by scintillation counting method relative to control
How it was run: (§1)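 Tested at a single 1 uM in an outsourced commercial kinase-profiling panel, read as percent inhibition. Each value is the mean of two independent experiments.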

[3] = test system: Platelet-derived growth factor receptor alpha (Homo sapiens), P16234 [V561D]; experiment: Inhibition of recombinant human PDGFRalpha V561D mutant (550 to end residues) at 1 uM using GGMEDIYFEFMGGKKK as substrate incubated for 40 mins in presence of [gamma-33P]-ATP by scintillation counting method relative to control; how it was run: as §1
[4] = target: Insulin receptor (Homo sapiens) (UniProt P06213); experiment: Inhibition of recombinant activated human IR (1005 to 1310 residues) at 1 uM using KKKSPGEYVNIEFG as substrate incubated for 40 mins in presence of [gamma-33P]-ATP by scintillation counting method relative to control
How it was run: (§2)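 Kinase panel profiling at 1 μM performed by Eurofins KinaseProfiler; percent inhibition reported as mean of two independent experiments.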

[5] = target: Serine/threonine-protein kinase BRSK1 (Homo sapiens) (UniProt Q8TDC3); experiment: Inhibition of recombinant human BRSK1 (2 to end residues) at 1 uM using KKKVSRSGLYRSP as substrate incubated for 40 mins in presence of [gamma-33P]-ATP by scintillation counting method relative to control; how it was run: as §2
[6] = target: PAS domain-containing serine/threonine-protein kinase (Homo sapiens) (UniProt Q96RG2); experiment: Inhibition of recombinant human PASK (995 to end residues) at 1 uM using KKLNRTLSFAEPG as substrate incubated for 40 mins in presence of [gamma-33P]-ATP by scintillation counting method relative to control
[7] = target: Angiopoietin-1 receptor (Homo sapiens) (UniProt Q02763); experiment: Inhibition of recombinant human TIE2 (771 to end residues) at 1 uM using EFPIYDFLPAKKK as substrate incubated for 40 mins in presence of [gamma-33P]-ATP by scintillation counting method relative to control
[8] = target: NUAK family SNF1-like kinase 1 (Homo sapiens) (UniProt O60285); experiment: Inhibition of recombinant human ARK5 (2 to end residues) at 1 uM using KKKVSRSGLYRSP as substrate incubated for 40 mins in presence of [gamma-33P]-ATP by scintillation counting method relative to control; how it was run: as §2
[9] = target: Insulin-like growth factor 1 receptor (Homo sapiens) (UniProt P08069); experiment: Inhibition of recombinant human IGF1R (959 to end residues) at 1 uM using KKKSPGEYVNIEFG as substrate incubated for 40 mins in presence of [gamma-33P]-ATP by scintillation counting method relative to control
[10] = target: Inhibitor of nuclear factor kappa-B kinase subunit epsilon (Homo sapiens) (UniProt Q14164); experiment: Inhibition of recombinant human full length IKKepsilon at 1 uM using casein as substrate incubated for 40 mins in presence of [gamma-33P]-ATP by scintillation counting method relative to control
[11] = target: Tyrosine-protein kinase Fes/Fps (Homo sapiens) (UniProt P07332); experiment: Inhibition of recombinant human FES (2 to end residues) at 1 uM using poly(Glu, Tyr) 4:1 as substrate incubated for 40 mins in presence of [gamma-33P]-ATP by scintillation counting method relative to control
MDA-MB-231 [12] = experiment: Induction of cell cycle arrest in human MDA-MB-231 cells assessed as decrease in accumulation in S phase at 20 to 40 nM incubated for 36 hrs by propidium iodide staining based flow cytometry; type: functional
How it was run: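 Cells were treated with graded concentrations for 36 h, then fixed overnight in 70% ice-cold ethanol at 4°C and resuspended in PBS. Staining used 50 µg/ml PI plus 5 µg/ml RNase at 37°C for 30 min. DNA content was analysed by FACS to give G0/G1, S and G2/M fractions.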

[13] = target: Testis-specific serine/threonine-protein kinase 4 (Homo sapiens) (UniProt Q6SA08); experiment: Inhibition of recombinant human full length TSSK4 at 1 uM using KKLNRTLSFAEPG as substrate incubated for 40 mins in presence of [gamma-33P]-ATP by scintillation counting method relative to control
How it was run: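 Single-point inhibition at 1 uM measured in a commercial kinase profiling panel (KinaseProfiler); each value is the mean of two independent experiments.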

[14] = target: Inhibitor of nuclear factor kappa-B kinase subunit alpha (Homo sapiens) (UniProt O15111); experiment: Inhibition of recombinant human full length IKKalpha at 1 uM using peptide as substrate incubated for 40 mins in presence of [gamma-33P]-ATP by scintillation counting method relative to control; how it was run: as §1
[15] = Toxicity in NOD/SCID BALB/c mouse xenografted with human SiHa cells assessed as toxic effects in heart at 40 mg/kg, po administered for 48 hrs by hematoxylin and eosin staining method; type: organism-based; conditions: in vivo
[16] = target: Serine/threonine-protein kinase PAK 4 (Homo sapiens) (UniProt O96013); experiment: Inhibition of recombinant human PAK4 (295 to end residues) at 1 uM using myelin basic protein as substrate incubated for 40 mins in presence of [gamma-33P]-ATP by scintillation counting method relative to control
[17] = target: cAMP-dependent protein kinase catalytic subunit PRKX (Homo sapiens) (UniProt P51817); experiment: Inhibition of recombinant human full length PrKX at 1 uM using RRRLSFAEPG as substrate incubated for 40 mins in presence of [gamma-33P]-ATP by scintillation counting method relative to control
[18] = test system: Fibroblast growth factor receptor 2 (Homo sapiens), P21802 [N549H]; experiment: Inhibition of recombinant human FGFR2 N549H mutant (456 to 770 residues) at 1 uM using GGEEEEYFELVKKKK as substrate incubated for 40 mins in presence of [gamma-33P]-ATP by scintillation counting method relative to control
HeLa = experiment: Induction of apoptosis in human HeLa cells assessed as decrease in Bcl2 expression at 80 nM incubated for 48 hrs by Western blot analysis; type: functional, cell-based
How it was run: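 Cells were treated for 48 h, washed three times with PBS, and lysed in RIPA buffer. Immunoblots used anti-Rb, anti-phospho-Rb, anti-Ki67 and anti-Bcl-2 (each 1:1000), with β-actin as loading control.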

MDA-MB-231 [19] = experiment: Induction of apoptosis in human MDA-MB-231 cells at 40 nM incubated for 48 hrs by annexin V FITC and propidium iodide staining based flow cytometry; type: functional, cell-based
How it was run: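 Annexin V-FITC/PI double staining with flow-cytometric readout. MDA-MB-231, T-47D, SiHa and HeLa cells were treated with graded concentrations for 48 h. MDA-MB-231 and T-47D were grown in DMEM and SiHa in 1640 medium, each with 10% FBS and 1% penicillin/streptomycin at 37°C under 5% CO2. Early- and late-stage apoptotic fractions were scored.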

Chain of cAMP-dependent protein kinase catalytic subunit PRKX (Homo sapiens) (P51817 whole entry, the tested form may be a part): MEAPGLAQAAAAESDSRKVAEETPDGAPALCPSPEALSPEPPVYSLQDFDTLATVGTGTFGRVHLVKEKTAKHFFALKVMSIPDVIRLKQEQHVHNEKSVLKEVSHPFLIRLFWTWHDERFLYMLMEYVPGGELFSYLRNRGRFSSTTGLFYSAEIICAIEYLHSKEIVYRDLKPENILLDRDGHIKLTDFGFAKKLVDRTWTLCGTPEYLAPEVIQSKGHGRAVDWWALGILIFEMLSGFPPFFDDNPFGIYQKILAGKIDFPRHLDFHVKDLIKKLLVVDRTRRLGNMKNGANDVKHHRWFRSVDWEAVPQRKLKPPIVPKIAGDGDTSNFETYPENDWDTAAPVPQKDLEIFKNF
Chain of Serine/threonine-protein kinase PAK 4 (Homo sapiens) (O96013 whole entry, looked up): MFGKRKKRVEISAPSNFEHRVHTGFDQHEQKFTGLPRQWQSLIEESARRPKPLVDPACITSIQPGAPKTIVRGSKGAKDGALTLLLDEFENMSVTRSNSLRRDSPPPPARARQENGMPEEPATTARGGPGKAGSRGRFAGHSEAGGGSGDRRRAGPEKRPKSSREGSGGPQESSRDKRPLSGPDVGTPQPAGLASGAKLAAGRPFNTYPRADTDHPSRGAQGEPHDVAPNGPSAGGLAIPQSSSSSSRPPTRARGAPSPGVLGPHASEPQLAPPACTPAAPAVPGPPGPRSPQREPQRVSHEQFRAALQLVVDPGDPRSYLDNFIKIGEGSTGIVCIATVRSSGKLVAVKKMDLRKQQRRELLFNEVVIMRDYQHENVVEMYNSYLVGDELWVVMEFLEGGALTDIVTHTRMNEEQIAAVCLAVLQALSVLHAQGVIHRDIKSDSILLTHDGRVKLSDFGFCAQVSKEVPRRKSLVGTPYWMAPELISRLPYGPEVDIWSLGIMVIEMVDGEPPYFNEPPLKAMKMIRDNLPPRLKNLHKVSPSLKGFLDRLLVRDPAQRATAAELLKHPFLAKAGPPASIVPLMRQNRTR
Chain of Testis-specific serine/threonine-protein kinase 4 (Homo sapiens) (Q6SA08 whole entry): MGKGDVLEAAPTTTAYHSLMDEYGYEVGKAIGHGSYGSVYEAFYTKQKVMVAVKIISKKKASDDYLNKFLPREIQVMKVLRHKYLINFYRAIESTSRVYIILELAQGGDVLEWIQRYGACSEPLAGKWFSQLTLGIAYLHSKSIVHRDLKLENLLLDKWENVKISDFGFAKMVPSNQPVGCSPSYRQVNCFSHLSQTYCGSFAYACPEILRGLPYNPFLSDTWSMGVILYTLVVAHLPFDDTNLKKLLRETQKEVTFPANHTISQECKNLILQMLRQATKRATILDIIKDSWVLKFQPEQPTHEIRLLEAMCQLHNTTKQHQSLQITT
Chain of NUAK family SNF1-like kinase 1 (Homo sapiens) (O60285 whole entry): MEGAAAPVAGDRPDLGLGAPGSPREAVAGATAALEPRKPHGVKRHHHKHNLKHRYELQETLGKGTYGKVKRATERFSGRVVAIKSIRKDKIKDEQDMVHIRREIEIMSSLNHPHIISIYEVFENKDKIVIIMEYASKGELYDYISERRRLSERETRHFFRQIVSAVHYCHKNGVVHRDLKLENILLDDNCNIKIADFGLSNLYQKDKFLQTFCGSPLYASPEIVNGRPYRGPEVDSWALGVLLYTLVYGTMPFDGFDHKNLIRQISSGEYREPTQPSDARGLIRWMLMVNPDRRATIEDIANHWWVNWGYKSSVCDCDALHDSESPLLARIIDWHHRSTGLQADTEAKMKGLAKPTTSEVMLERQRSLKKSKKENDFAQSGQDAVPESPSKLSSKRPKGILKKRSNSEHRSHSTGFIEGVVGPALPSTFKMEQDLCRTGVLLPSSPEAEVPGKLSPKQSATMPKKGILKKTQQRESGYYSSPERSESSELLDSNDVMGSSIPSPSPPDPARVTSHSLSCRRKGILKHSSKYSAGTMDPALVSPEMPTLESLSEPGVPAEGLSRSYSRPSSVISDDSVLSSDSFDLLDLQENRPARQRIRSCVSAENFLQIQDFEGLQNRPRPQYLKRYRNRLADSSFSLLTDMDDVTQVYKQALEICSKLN
Chain of Angiopoietin-1 receptor (Homo sapiens) (Q02763 whole entry): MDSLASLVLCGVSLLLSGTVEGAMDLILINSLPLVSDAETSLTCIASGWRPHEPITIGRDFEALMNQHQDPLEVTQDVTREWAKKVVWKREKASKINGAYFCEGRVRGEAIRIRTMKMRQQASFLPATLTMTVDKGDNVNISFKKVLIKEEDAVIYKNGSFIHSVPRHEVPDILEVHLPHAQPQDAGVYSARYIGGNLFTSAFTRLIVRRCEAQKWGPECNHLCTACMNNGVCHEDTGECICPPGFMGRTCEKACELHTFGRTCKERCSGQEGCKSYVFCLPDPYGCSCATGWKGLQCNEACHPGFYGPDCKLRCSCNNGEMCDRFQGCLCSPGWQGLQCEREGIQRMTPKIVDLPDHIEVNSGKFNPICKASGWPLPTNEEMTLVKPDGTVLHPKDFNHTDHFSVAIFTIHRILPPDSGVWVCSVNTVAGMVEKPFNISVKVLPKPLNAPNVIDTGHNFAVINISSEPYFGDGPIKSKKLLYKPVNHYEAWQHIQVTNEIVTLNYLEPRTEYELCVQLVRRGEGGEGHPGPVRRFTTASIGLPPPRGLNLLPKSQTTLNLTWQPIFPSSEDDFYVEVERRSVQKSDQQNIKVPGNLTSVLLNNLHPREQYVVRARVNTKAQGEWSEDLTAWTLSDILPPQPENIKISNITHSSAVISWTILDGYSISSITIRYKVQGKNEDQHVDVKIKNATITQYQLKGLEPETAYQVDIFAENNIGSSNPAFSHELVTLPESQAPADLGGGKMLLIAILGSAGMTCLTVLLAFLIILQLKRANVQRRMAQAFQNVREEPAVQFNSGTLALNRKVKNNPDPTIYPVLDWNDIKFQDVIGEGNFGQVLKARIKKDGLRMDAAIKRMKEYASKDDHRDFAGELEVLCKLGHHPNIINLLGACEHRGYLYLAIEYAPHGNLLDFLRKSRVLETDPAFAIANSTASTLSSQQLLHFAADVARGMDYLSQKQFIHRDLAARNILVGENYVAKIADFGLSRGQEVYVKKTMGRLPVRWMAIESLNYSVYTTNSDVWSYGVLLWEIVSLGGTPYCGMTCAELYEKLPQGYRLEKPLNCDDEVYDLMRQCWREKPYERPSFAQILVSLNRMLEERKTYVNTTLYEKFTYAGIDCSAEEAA
Chain of Fibroblast growth factor receptor 2 (Homo sapiens), P21802 [N549H] (P21802 whole entry N549H, the tested form may be a part): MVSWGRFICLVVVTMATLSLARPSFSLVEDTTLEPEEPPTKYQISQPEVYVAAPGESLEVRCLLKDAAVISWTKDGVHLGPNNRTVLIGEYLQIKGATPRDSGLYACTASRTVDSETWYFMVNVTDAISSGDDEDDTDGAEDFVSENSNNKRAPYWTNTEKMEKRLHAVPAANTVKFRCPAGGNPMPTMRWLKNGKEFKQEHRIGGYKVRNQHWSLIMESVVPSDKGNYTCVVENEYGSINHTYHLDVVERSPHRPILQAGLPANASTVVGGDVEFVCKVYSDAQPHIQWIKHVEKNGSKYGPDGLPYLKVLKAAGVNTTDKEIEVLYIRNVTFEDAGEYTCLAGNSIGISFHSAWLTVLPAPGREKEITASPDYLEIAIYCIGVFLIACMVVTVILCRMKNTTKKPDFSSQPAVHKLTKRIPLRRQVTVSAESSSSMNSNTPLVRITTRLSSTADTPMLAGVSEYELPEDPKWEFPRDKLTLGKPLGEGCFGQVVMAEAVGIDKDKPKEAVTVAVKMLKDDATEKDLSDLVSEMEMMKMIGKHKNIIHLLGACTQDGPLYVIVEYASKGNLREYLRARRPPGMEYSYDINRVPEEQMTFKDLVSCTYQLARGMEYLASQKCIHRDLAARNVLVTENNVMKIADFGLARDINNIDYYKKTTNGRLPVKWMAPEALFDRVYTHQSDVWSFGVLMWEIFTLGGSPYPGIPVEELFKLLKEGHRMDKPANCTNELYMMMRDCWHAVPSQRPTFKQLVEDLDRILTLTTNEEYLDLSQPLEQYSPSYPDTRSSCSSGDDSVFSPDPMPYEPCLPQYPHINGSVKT
Chain of Platelet-derived growth factor receptor alpha (Homo sapiens), P16234 [V561D] (P16234 whole entry V561D, the tested form may be a part): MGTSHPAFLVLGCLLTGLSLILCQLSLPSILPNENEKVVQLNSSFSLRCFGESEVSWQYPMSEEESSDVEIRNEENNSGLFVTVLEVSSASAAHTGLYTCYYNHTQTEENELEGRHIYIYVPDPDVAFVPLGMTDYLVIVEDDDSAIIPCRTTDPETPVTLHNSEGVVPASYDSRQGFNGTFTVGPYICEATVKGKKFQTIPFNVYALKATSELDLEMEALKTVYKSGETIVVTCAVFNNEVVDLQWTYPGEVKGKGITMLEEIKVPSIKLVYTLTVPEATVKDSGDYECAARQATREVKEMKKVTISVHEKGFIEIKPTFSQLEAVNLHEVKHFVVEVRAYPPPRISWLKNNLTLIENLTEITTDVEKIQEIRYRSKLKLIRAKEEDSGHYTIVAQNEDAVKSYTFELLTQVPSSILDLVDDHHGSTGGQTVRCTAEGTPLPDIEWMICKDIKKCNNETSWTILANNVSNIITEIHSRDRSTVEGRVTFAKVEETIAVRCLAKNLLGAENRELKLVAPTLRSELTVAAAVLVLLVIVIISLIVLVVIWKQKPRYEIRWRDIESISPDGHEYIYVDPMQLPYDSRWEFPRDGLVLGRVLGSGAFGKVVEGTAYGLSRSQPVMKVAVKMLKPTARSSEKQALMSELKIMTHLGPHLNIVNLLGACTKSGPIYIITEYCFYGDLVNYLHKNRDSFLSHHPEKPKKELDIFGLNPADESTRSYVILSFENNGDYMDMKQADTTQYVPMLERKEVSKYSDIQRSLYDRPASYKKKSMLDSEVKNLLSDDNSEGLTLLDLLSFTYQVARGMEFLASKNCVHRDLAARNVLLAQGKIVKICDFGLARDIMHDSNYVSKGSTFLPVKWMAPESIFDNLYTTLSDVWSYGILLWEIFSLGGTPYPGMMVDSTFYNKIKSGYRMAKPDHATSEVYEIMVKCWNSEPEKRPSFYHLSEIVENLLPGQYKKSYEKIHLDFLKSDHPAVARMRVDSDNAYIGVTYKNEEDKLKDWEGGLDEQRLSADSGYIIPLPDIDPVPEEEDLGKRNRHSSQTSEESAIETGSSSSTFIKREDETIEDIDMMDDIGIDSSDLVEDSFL

SMILES: Cc1ccc(NC(=O)C2(C(=O)Nc3ccc(Nc4ncc(F)c(-c5cc(F)c6nc(C)n(C(C)C)c6c5)n4)cc3)CC2)cc1
- Activity [1]: Non-Toxic
- inhibition [2]: 0%
- inhibition [3]: 70%
- inhibition [4]: 27%
- inhibition [5]: 14%
- inhibition [6]: 19%
- inhibition [7]: 23%
- inhibition [8]: 69%
- inhibition [9]: 11%
- inhibition [10]: 47%
- inhibition [11]: 89%
- Activity (MDA-MB-231 [12]): Active
- inhibition [13]: 0%
- inhibition [14]: 0%
- Activity [15]: Non-Toxic
- inhibition [16]: 50%
- inhibition [17]: 43%
- inhibition [18]: 7%

SMILES: COc1cc2nccc(Oc3ccc(NC(=O)C4(C(=O)Nc5ccc(F)cc5)CC4)cc3)c2cc1OC [CABOZANTINIB]
- Activity (HeLa): Active
- Activity (MDA-MB-231 [19]): Active

Reference: ChEMBL document CHEMBL4406821, “Novel dual inhibitors targeting CDK4 and VEGFR2 synergistically suppressed cancer progression and angiogenesis” (Eur J Med Chem, 2019)
